# Source: the RNAGym collection of RNA variant scans (doi:10.1038/s41586-018-0170-7)
# B1: tRNA (parent)
# chain: GUUCCGUUGGCGUAAUGGUAACGCGUCUCCCUCCUAAGGAGAAGACUGCGGGUUCGAGUCCCGUACGGAACG
# Variants of: B1
# Experiment: yeast fitness, log relative to wild type (ln ratio); higher = fitter; tRNA-Arg(CCU), competitive growth, 37 C, 1 M NaCl
# Method in brief: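 Genotype fitness is expressed as the natural log of its generations over those of the wild type. Each pool of the tRNA-Arg(CCU) variant library, carried on a HIS3 centromeric plasmid in BY4742 lacking the chromosomal gene, came from one of two independent transformations and grew 4 generations in SC-HIS at 30 °C before ~6.5 generations (~26.5 h) in SC-HIS 1M NaCl at 37 °C. Generation numbers used OD-scaled log2 output/input frequencies from 125 bp paired-end Illumina sequencing, combined across replicates by inverse-variance weighting.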
row,Variant,yeast fitness (ln)
1,AGUCCGUUGGCGUAAUGGUAACGCGUCUCCCUCCUAAGGAGAAGAUUGCGGGUUCGAGUCCCGUAAGGAGUG,-0.198
2,AGUCCAUUGGCGUAAUGGUAACGCGUCUCCCUCCUAAGGAGAAGACUGCGGGUUCGAGUCCCGUACGGAACG,-0.0537
3,AGUCCAUUGGCGUAAUGGUAACGCGUCUCCCUCCUAAGGAGACGAUUGCGGGUUCGAGUCCCGUACGGGUUG,-0.262
4,AGUCCGUUGGCGUAAUGGUAACGCGUCUCCCUCCUAAGGAGAAGAUUGCGGGUUCGAGUCCCGUAAGGGUCG,-0.0906
5,AGUCCAUUGGCGUAAUGGUAACGCGUCUCCCUCCUAAGGAGACGACUGCGGGUUCGAGUCCCGUACGGAUCG,-0.216
6,AGUCCAUUGGCGUAAUGGUAACGCGUCUCCCUCCUAAGGAGACGACUGCGGGUUCGAGUCCCGUACGGAGCG,-0.304
7,AGUCCGUUGGCGUAAUGGUAACGCGUUUCCCUCCUAAGGAGAAGACUGCGGGUUCGAGUCCCGUAUGGAAUG,-0.244
8,AGUCCAUUGGCGUAAUGGUAACGCGUCUCCCUCCUAAGGAGACGAUUGCGGGUUCGAGUCCCGUACGGGGCG,-0.292
9,AGUCCAUUGGCGUAAUGGUAACGCGUCUCCCUCCUAAGGAGACGAUUGCGGGUUCGAGUCCCGUACGGGUCG,-0.0779
10,AGUCCAUUGGCGUAAUGGUAACGCGUCUCCCUCCUAAGGAGACGACUGCGGGUUCGAGUCCCGUACGGGGCG,-0.238
11,AGUCCGUUGGCGUAAUGGUAACGCGUCUCCCUCCUAAGGAGAAGACUGCGGGUUCGAGUCCCGUAUGGGGUG,-0.165
12,AGUCCGUUGGCGUAAUGGUAACGCGUCUCCCUCCUAAGGAGAAGAUUGCGGGUUCGAGUCCCGUACGGGACG,-0.13
13,AGUCCAUUGGCGUAAUGGUAACGCGUCUCCCUCCUAAGGAGACGAUUGCGGGUUCGAGUCCCGUACGGGAUG,-0.206
14,AGUCCGUUGGCGUAAUGGUAACGCGUCUCCCUCCUAAGGAGAAGAUUGCGGGUUCGAGUCCCGUAUGGAGUG,-0.161
15,AGUCCGUUGGCGUAAUGGUAACGCGUCUCCCUCCUAAGGAGAAGAUUGCGGGUUCGAGUCCCGUACGGAAUG,-0.25
16,AGUCCGUUGGCGUAAUGGUAACGCGUCUCCCUCCUAAGGAGAAGACUGCGGGUUCGAGUCCCGUAAGGAAUG,-0.0937
17,AGUCCGUUGGCGUAAUGGUAACGCGUUUCCCUCCUAAGGAGAAGACUGCGGGUUCGAGUCCCGUAUGGAUUG,-0.365
18,AGUCCAUUGGCGUAAUGGUAACGCGUCUCCCUCCUAAGGAGACGAUUGCGGGUUCGAGUCCCGUACGGAACG,-0.111
19,AGUCCGUUGGCGUAAUGGUAACGCGUCUCCCUCCUAAGGAGAAGAUUGCGGGUUCGAGUCCCGUACGGGUUG,-0.0215

row,Variant,yeast fitness (ln)
1,AGUCCGUUGGCGUAAUGGUAACGCGUUUCCCUCCUAAGGAGAAGACUGCGGGUUCGAGUCCCGUAUGGAUCG,-0.174
2,AGUCCGUUGGCGUAAUGGUAACGCGUCUCCCUCCUAAGGAGAAGAUUGCGGGUUCGAGUCCCGUAAGGAUUG,-0.152
3,AGUCCGUUGGCGUAAUGGUAACGCGUCUCCCUCCUAAGGAGAAGAUUGCGGGUUCGAGUCCCGUAUGGGAUG,-0.318
4,AGUCCGUUGGCGUAAUGGUAACGCGUCUCCCUCCUAAGGAGAAGACUGCGGGUUCGAGUCCCGUAUGGAUUG,-0.486
5,AGUCCAUUGGCGUAAUGGUAACGCGUCUCCCUCCUAAGGAGACGAUUGCGGGUUCGAGUCCCGUAAGGGUUG,-0.286
6,AGUCCGUUGGCGUAAUGGUAACGCGUCUCCCUCCUAAGGAGAAGACUGCGGGUUCGAGUCCCGUAUGGGUCG,-0.197
7,AGUCCGUUGGCGUAAUGGUAACGCGUCUCCCUCCUAAGGAGAAGACUGCGGGUUCGAGUCCCGUAUGGGGCG,-0.243
8,AGUCCGUUGGCGUAAUGGUAACGCGUCUCCCUCCUAAGGAGAAGAUUGCGGGUUCGAGUCCCGUAUGGGUUG,-0.321
9,AGUCCAUUGGCGUAAUGGUAACGCGUCUCCCUCCUAAGGAGACGAUUGCGGGUUCGAGUCCCGUACGGAGCG,-0.163
10,AGUCCAUUGGCGUAAUGGUAACGCGUCUCCCUCCUAAGGAGACGAUUGCGGGUUCGAGUCCCGUACGGAUCG,-0.165
11,AGUCCGUUGGCGUAAUGGUAACGCGUUUCCCUCCUAAGGAGAAGACUGCGGGUUCGAGUCCCGUACGGAAUG,-0.108
12,AGUCCGUUGGCGUAAUGGUAACGCGUCUCCCUCCUAAGGAGAAGACUGCGGGUUCGAGUCCCGUAAGGGGUG,-0.235
13,AGUCCAUUGGCGUAAUGGUAACGCGUCUCCCUCCUAAGGAGACGACUGCGGGUUCGAGUCCCGUACGGAACG,-0.238
14,AGUCCGUUGGCGUAAUGGUAACGCGUCUCCCUCCUAAGGAGAAGAUUGCGGGUUCGAGUCCCGUAUGGGGUG,-0.195
15,AGUCCGUUGGCGUAAUGGUAACGCGUCUCCCUCCUAAGGAGAAGACUGCGGGUUCGAGUCCCGUAAGGAUUG,-0.146
16,AGUCCGUUGGCGUAAUGGUAACGCGUCUCCCUCCUAAGGAGAAGAUUGCGGGUUCGAGUCCCGUAAGGGUUG,-0.385
17,AGUCCGUUGGCGUAAUGGUAACGCGUCUCCCUCCUAAGGAGAAGAUUGCGGGUUCGAGUCCCGUAUGGAAUG,-0.117
18,AGUCCGUUGGCGUAAUGGUAACGCGUCUCCCUCCUAAGGAGAAGAUUGCGGGUUCGAGUCCCGUAUGGAACG,-0.0764
